The values below come from publication PMC4784694 (Molecular cancer therapeutics, 2015).

Data set [1] relates to MDA-MB-231 tumors. It counts as in vivo, NSG mice. The note with it: eribulin 0.1 mg/kg i.v.; POL5551 20 mg/kg s.c. b.i.d.; Figure 5A–C.
The subject of data set [2] is MDA-MB-231 tumors. The data set can be described thus: Eribulin dose ranging in mice bearing MDA-MB-231 tumors. It counts as in vivo. In a few lines:
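Female NSG mice, 6–8 weeks old, were inoculated with 5×10⁵ MDA-MB-231 cells in Matrigel into the #9 mammary fat pad to form orthotopic tumours. Eribulin was diluted in saline and given i.v. once a week, at 0.1 mg/kg for primary fat-pad therapy. Vehicle controls received saline. Weight change is reported as mean and range.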

For another data set, the system named is breast cancer cells. The note with it: Supplemental Figure 3B; others and own data.

Consider `C=C1C[C@@H]2CC[C@@]34C[C@H]5O[C@H]6[C@@H](O3)[C@H]3O[C@H](CC[C@@H]3O[C@H]6[C@H]5O4)CC(=O)C[C@@H]3[C@@H](OC)[C@@H](C[C@H](O)CN)O[C@H]3C[C@H]3O[C@@H](CC[C@@H]1O2)C[C@@H](C)C3=C` [eribulin, Eribulin], for which, in the data set with MDA-MB-231 tumors [1], the “Primary MFP tumor growth” value was “decreased primary tumor growth rate”. Moreover, in the data set on MDA-MB-231 tumors [2] (eribulin 0.1 mg/kg single-agent, Supplemental Figure 5F), the “Primary breast tumor reduction” value is recorded as 50%. Further, the Mice survival entry in the data set on MDA-MB-231 tumors [2] (eribulin dose ranging, Supplemental Figure 5D) is “prolonged mice survival in a dose-dependent manner”. Besides, the “Treatment associated weight loss” value in the data set on MDA-MB-231 tumors [2] (high dose of eribulin (>0.5 mg/kg), Supplemental Figure 5E) was “greater treatment associated weight loss”.
Regarding `c1cc(CN2CCCNCCNCCCNCC2)ccc1CN1CCCNCCNCCCNCC1` [AMD3100], in the data set on breast cancer cells, the “SDF-1 mediated migration of breast cancer cells” value is listed as “can block SDF-1 mediated migration of breast cancer cells”.
